This note sets out measurements from ChEMBL document CHEMBL1125448, “(Aminoalkoxy)chromones. Selective sigma receptor ligands” (J Med Chem, 1992).

pKi: −log10 of the molar value.

Holding throughout (format): tissue-based
Assay [1] addresses T1, D(2) dopamine receptor (Rattus norvegicus, UniProt P61169). The assay is described as follows: Affinity towards dopamine receptor D2 was determined by competition studies using [3H]sulpiride in rat striatum. An outline of the steps:
(§1)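 Competition binding values reported as mean ± SEM of triplicate determinations, with some entries from N = 3, 4, 6 or 7 determinations.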

Assay [2] concerns the target T1, D(2) dopamine receptor. The assay is described as follows: Affinity towards dopamine receptor D2 site was determined by competition studies using [3H]sulpiride in rat striatum. The method in brief: as §1
In assay [3] the target is T1, D(2) dopamine receptor. Nature of the assay: Affinity towards dopamine D2 site was determined by competition studies using [3H]sulpiride in rat striatum. The method in brief: as §1

T1 sequence (P61169 whole entry): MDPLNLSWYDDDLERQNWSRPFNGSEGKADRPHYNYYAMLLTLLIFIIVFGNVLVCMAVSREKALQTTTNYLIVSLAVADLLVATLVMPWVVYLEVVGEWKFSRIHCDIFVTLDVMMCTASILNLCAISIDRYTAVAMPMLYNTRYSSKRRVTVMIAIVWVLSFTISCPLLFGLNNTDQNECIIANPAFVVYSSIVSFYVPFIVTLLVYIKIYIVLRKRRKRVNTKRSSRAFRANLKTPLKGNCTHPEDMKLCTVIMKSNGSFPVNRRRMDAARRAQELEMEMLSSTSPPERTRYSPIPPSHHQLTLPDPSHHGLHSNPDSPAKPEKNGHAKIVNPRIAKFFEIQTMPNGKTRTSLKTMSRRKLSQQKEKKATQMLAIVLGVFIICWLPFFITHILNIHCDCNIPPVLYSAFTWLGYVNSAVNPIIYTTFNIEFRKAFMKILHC

On to `CN(C)CCCCCCCCOc1ccc2oc(-c3ccccc3)cc(=O)c2c1`, for which, in assay [1], the negative logarithm of the Ki (pKi) was 5.55.
As for `O=c1cc(-c2cccc(Cl)c2)oc2ccc(OCCCCCCN3CCC(O)CC3)cc12`, in assay [2], the pKi was 5.19.
The same measure, in the same setting: with `O=c1cc(-c2ccccc2)oc2ccc(OCCCCCCN3CCN(c4ccc(Cl)cc4)CC3)cc12` the figure was 5.89.
`O=c1cc(-c2ccccc2)oc2cc(OCCCCCCCN3CCC(O)CC3)ccc12` had a pKi in assay [1] of 5.40.
For `O=c1cc(-c2ccccc2)oc2ccc(OCCCCCCN3CCC(CCO)CC3)cc12`, the pKi in assay [1] is 5.57.
Same read-out and setting: with `O=c1cc(-c2ccccc2)oc2ccc(OCCCCCCN3CCNCC3c3ncccn3)cc12` (stereo not given) the figure was 5.89; with `O=c1cc(-c2ccccc2)oc2cc(OCCCCCCCCN3CCC(O)CC3)ccc12`, 5.55; with `O=c1cc(-c2ccccc2)oc2ccc(OCCCN3CCC(O)CC3)cc12`, 5.47.
As for `COc1cccc(-c2cc(=O)c3cc(OCCCCCN4CCC(O)CC4)ccc3o2)c1`, the pKi in assay [2] is 5.21.
The compound `O=c1cc(-c2ccccc2)oc2ccc(OCCCCCCN3CCC(n4c(O)nc5ccccc54)CC3)cc12` showed a pKi in assay [2] of 6.66.
Compound `CC(C)Cc1cc(=O)c2cc(OCCCCCN3CCC(O)CC3)ccc2o1` had a pKi in assay [1] of 4.89.
For `O=c1cc(-c2ccccc2)oc2cc(OCCCCCCN3CCC(O)CC3)ccc12`, the pKi in assay [1] was 5.22.
As for `CN(CCO)CCCCCCOc1ccc2oc(-c3ccccc3)cc(=O)c2c1`, the pKi in assay [2] is 5.35.
`O=c1cc(-c2ccc(Cl)cc2)oc2ccc(OCCCCCCN3CCC(O)CC3)cc12` gave a pKi in assay [2] of 4.96.
Turning to `CN(C)CCCCCCCOc1ccc2oc(-c3ccccc3)cc(=O)c2c1`, in assay [1], the pKi was 4.92.
`O=c1cc(C2CCCCC2)oc2ccc(OCCCCCN3CCC(O)CC3)cc12` had a pKi in assay [2] of 4.92.
On to `CN(C)CCCCCOc1ccc2oc(-c3ccccc3)cc(=O)c2c1`, for which, in assay [1], the pKi was 5.09.
Still for that read-out and setting: with `CN(C)CCCCCCCCCOc1ccc2oc(-c3ccccc3)cc(=O)c2c1` the figure was 5.66.
Turning to `CC1CCN(CCCCCCOc2ccc3oc(-c4ccccc4)cc(=O)c3c2)CC1`, the pKi in assay [1] is 6.24.
Regarding `COc1ccc(-c2cc(=O)c3cc(OCCCCCN4CCC(O)CC4)ccc3o2)cc1`, in assay [2], the pKi is 5.38.
On the same count and under the same terms, as for `O=c1cc(-c2ccccc2)oc2ccc(OCCCCCCN3CCN(CCO)CC3)cc12`, the figure is 5.08.
On to `O=c1cc(-c2ccccc2)oc2cccc(OCCCCCCCN3CCC(O)CC3)c12`, for which the pKi in assay [1] is 5.62.
Take `O=c1cc(-c2ccccc2)oc2cccc(OCCCN3CCC(O)CC3)c12`: the pKi in assay [2] is 5.08.
The same measure, in the same setting: as for `O=c1cc(-c2ccccc2)oc2cccc(OCCCCCCN3CCC(O)CC3)c12`, the figure is 5.21; as for `O=c1cc(-c2ccccc2)oc2cccc(OCCCCCN3CCC(O)CC3)c12`, 5.29.
In assay [2], `O=c1cc(-c2cccs2)oc2ccc(OCCCCCCN3CCC(O)CC3)cc12` gave a pKi of 5.40.
Regarding `O=c1cc(-c2ccccc2)oc2ccc(OCCCCCN3CCC(O)CC3)cc12`, the pKi in assay [1] was 5.29.
The same measure, in the same setting: as for `O=c1cc(-c2ccncc2)oc2ccc(OCCCCCCN3CCCCC3)cc12`, the figure is 5.74.
On to `O=c1cc(-c2ccccc2)oc2ccc(OCCCCCCN3CCN(c4ccccn4)CC3)cc12`, for which the pKi in assay [2] is 5.52.
Same read-out and setting: as for `O=c1cc(-c2ccccc2Cl)oc2ccc(OCCCCCCN3CCC(O)CC3)cc12`, the figure is 5.39.
`O=C1NCN(c2ccccc2)C12CCN(CCCCCCOc1ccc3oc(-c4ccccc4)cc(=O)c3c1)CC2` showed a pKi in assay [2] of 6.74.
Compound `O=c1cc(C2CCCCC2)oc2ccc(OCCCCCCN3CCCCC3)cc12` had a pKi in assay [1] of 5.11.
`O=c1cc(-c2ccccc2)oc2ccc(OCCCCCCN3CC=C(c4ccc(Cl)cc4)CC3)cc12` showed a pKi in assay [2] of 5.89.
The same measure, in the same setting: as for `O=c1cc(C2CCC2)oc2ccc(OCCCCCCN3CCC(O)CC3)cc12`, the figure is 4.85.
The same measure, in the same setting: with `COc1ccc(-c2cc(=O)c3cc(OCCCCCCN4CCC(O)CC4)ccc3o2)cc1` the figure was 5.43.
Same read-out and setting: as for `CN(C)CCCOc1ccc2oc(-c3ccccc3)cc(=O)c2c1`, the figure is 5.44.
Consider `O=c1cc(-c2ccccc2)oc2ccc(OCCCCCCN3CCOCC3)cc12`, for which, in assay [2], the pKi is 4.74.
Same read-out and setting: as for `O=c1cc(-c2ccccc2)oc2ccc(OCCCCCCN3CCC(O)(c4ccc(Cl)cc4)CC3)cc12`, the figure is 6.00.
With `O=c1cc(C2CCC2)oc2ccc(OCCCCCCN3CCCCC3)cc12`, in assay [1], the pKi was 5.26.
Same read-out and setting: as for `O=c1cc(-c2ccccc2)oc2ccc(OCCCCCCN3CCC(O)CC3)cc12`, the figure is 5.43.
In turn, `CN(CCCCCCOc1ccc2oc(-c3ccccc3)cc(=O)c2c1)Cc1ccccc1` had a pKi in assay [2] of 5.74.
On the same count and under the same terms, with `O=c1cc(-c2ccncc2)oc2ccc(OCCCCCCN3CCC(O)CC3)cc12` the figure was 5.16.
Still for that read-out and setting: as for `NCCCCCCOc1ccc2oc(-c3ccccc3)cc(=O)c2c1`, the figure is 5.09.
As to `O=c1cc(-c2cccnc2)oc2ccc(OCCCCCCN3CCCCC3)cc12`, in assay [1], the pKi was 5.64.
`O=c1cc(-c2cccnc2)oc2ccc(OCCCCCCN3CCC(O)CC3)cc12`: the pKi in assay [2] is 5.42.
The same measure, in the same setting: with `CCOC(=O)C1CCN(CCCCCCOc2ccc3oc(-c4ccccc4)cc(=O)c3c2)CC1` the figure was 5.55; with `O=c1cc(-c2ccc(F)cc2)oc2ccc(OCCCCCCN3CCC(O)CC3)cc12`, 5.42.
In assay [1], `O=c1cc(-c2ccccc2)oc2cc(OCCCCN3CCC(O)CC3)ccc12` had a negative-log Ki (pKi) of 6.00.
Same read-out and setting: as for `O=c1cc(-c2ccccc2)oc2cc(OCCCCCN3CCC(O)CC3)ccc12`, the figure is 5.23.
The same measure, in the same setting: with `O=c1cc(-c2ccccc2Cl)oc2ccc(OCCCCCCN3CCCCC3)cc12` the figure was 5.66.
With `Cc1c(-c2ccccc2)oc2ccc(OCCC/C=C/CN3CCC(O)CC3)cc2c1=O`, the pKi in assay [2] was 5.57.
In turn, `CN(C)CCOc1ccc2oc(-c3ccccc3)cc(=O)c2c1` had a pKi in assay [1] of 5.35.
Still for that read-out and setting: as for `O=c1cc(-c2ccccc2)oc2ccc(OCCCCCCN3CCCC3)cc12`, the figure is 5.64.
In assay [2], `O=c1cc(-c2cccc(F)c2)oc2ccc(OCCCCCCN3CCC(O)CC3)cc12` gave a pKi of 4.96.
For `O=c1cc(-c2ccccc2)oc2ccc(OCCCCCCN3CCCCC3)cc12`, the pKi in assay [3] is 5.35.
Compound `Cc1c(C2CCCCC2)oc2ccc(OCCCCCCN3CCC(O)CC3)cc2c1=O` showed a pKi in assay [1] of 5.33.
The same measure, in the same setting: as for `O=c1cc(C2CCCCC2)oc2ccc(OCCCCCCN3CCOCC3)cc12`, the figure is 4.85.
Still for that read-out and setting: with `CN(C)CCCCOc1ccc2oc(-c3ccccc3)cc(=O)c2c1` the figure was 5.38; with `O=c1cc(-c2ccccc2)oc2ccc(OCCCCN3CCC(O)CC3)cc12`, 5.17.
In assay [2], `O=c1cc(-c2ccccc2)oc2cccc(OCCCCN3CCC(O)CC3)c12` gave a pKi of 5.02.
In the case of `O=c1cc(-c2ccccc2)oc2c(OCCCCCCN3CCC(O)CC3)cccc12`, the pKi in assay [1] was 6.03.
In assay [2], `O=c1cc(-c2ccccc2)oc2ccc(OCCCCCCN3CCCCCC3)cc12` had a pKi of 5.64.
Same read-out and setting: with `CCN(CC)CCCCCCOc1ccc2oc(-c3ccccc3)cc(=O)c2c1` the figure was 5.44.
On to `COc1cccc(-c2cc(=O)c3cc(OCCCCCCN4CCC(O)CC4)ccc3o2)c1`, for which the pKi in assay [2] is 5.02.
Still for that read-out and setting: as for `CCOC(=O)C1CCCN(CCCCCCOc2ccc3oc(-c4ccccc4)cc(=O)c3c2)C1` (stereo not given), the figure is 6.15.
Consider `CN(C)CCCCCCCCCCOc1ccc2oc(-c3ccccc3)cc(=O)c2c1`, for which the pKi in assay [1] is 5.57.
Consider `O=c1cc(C2CCCC2)oc2ccc(OCCCCCCN3CCC(O)CC3)cc12`, for which, in assay [2], the pKi was 4.68.
Regarding `O=c1cc(-c2cccs2)oc2ccc(OCCCCCCN3CCCCC3)cc12`, in assay [1], the pKi is 5.85.
On to `COc1c(-c2ccccc2)oc2ccc(OCCCCCCN3CCC(O)CC3)cc2c1=O`, for which, in assay [1], the pKi is 5.59. This pKi is 0.26 log units lower than that of the compound before.
The same measure, in the same setting: as for `O=c1cc(-c2ccccc2)oc2ccc(OCCCCCCCCN3CCC(O)CC3)cc12`, the figure is 5.05.
On the same count and under the same terms, as for `O=c1cc(C2CCCC2)oc2ccc(OCCCCCCN3CCCCC3)cc12`, the figure is 5.49.
Same read-out and setting: as for `O=c1cc(-c2ccccc2)oc2ccc(OCCCCCCCN3CCC(O)CC3)cc12`, the figure is 5.19.
In assay [2], `Cc1c(-c2ccccc2)oc2ccc(OCCCCCCN3CCC(O)CC3)cc2c1=O` gave a pKi of 5.57.
Compound `O=c1cc(-c2ccccc2)oc2ccc(OCCCCCCN3CCCC(O)C3)cc12` (stereo not given) showed a pKi in assay [1] of 5.26.
`CN(C)CCOc1ccc2c(=O)cc(-c3ccccc3)oc2c1` showed a pKi in assay [1] of 4.89.
